# T cell modulator – modulators of CD8 T cell-vesicle binding, primary screen, mouse 2C CD8+ T cells, flow cytometry; 2C CD8+ T cell-vesicle binding; active compounds read low; response (vesicle binding), % at 7 µM; 0.068% of 330,000 active; AID 2052, 2009;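 active = response, share of CD8 T cells binding vesicles, and their 90th percentile fluorescence all below set limits, cut at about 80% in these data, passing the limit was not always enough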;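 also: values below 100% mean blocked vesicle binding to the CD8+ T cells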
#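 Assay system – 2C mouse CD8+ T cells · Also added – QL9-loaded Drosophila micro-vesicles · Timing – Cell–vesicle co-incubation 1.5 h at 37 °C, staining 20 min on ice · Signal – flow cytometry of vesicle-bound cells · Measure – percent CD8+ FL2 mean versus row control · Controls – Peptide-free naked vesicles (low) and QL9 vesicles with 0.7% DMSO vehicle (high)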
# MCL1 BIM primary – inhibitors of MCL1 binding to BIM-BH3, primary screen, biochemical, fluorescence polarization; Induced myeloid leukemia cell differentiation protein Mcl-1 (Homo sapiens), Q07820; GST-MCL1 / FITC-Bim-BH3 fluorescence polarization; inhibition, % at 10.9 µM; 0.68% of 320,000 active;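 active = inhibition above the mean inhibition of all tested compounds plus 3 SD, set per campaign, cut at about 40% in these data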;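 also: 0% = DMSO wells and 100% = unlabeled Bim-BH3 peptide control; higher means more loss of mP so more displacement of Bim peptide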
# Target sequence (Q07820 whole entry, looked up): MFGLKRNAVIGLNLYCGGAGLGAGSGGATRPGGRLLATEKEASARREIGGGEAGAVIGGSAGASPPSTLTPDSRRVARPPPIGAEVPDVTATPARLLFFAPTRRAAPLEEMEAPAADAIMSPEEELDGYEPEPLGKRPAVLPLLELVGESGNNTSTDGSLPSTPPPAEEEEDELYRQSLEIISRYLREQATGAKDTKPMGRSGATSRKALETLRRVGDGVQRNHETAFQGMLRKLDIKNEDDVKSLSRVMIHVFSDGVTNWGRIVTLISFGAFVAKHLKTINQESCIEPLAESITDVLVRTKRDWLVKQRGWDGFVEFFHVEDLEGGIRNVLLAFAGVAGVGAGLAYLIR
# Mcl1-Bid inh – Mcl-1/Bid binding inhibitors, primary screen, biochemical, TR-FRET, 1536-well; inhibition, % at 21.7 µM; 0.97% of 220,000 active; TR-FRET Mcl-1/Bid-Dy647 peptide binding; Induced myeloid leukemia cell differentiation protein Mcl-1 (Homo sapiens), Q07820;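 active = compounds that cut the binding signal by more than half at the single screening dose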;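 also: His-tagged Mcl-1 with europium anti-His antibody binding Bid BH3 peptide; 0% = Mcl-1 plus peptide wells and 100% = peptide-only wells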
# Bim-Mcl-1 – inhibitors of Bim peptide binding to Mcl-1, primary screen, biochemical, bead-based flow cytometry, multiplex. 0.1% of 190,000 active. AID 1009, 2008. inhibition, % at 10 µM. Bim peptide-Mcl-1 binding; in the data active = inhibition above about 40%;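 also: 0% = no compound tracer wells and 100% = peptide blocker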
# DSG3 Ab inh – inhibitors of pemphigus antibody binding to DSG3, primary screen, biochemical, bead-based, flow cytometry, scFv-GFP. DSG3-coupled beads, scFv-anti-DSG3-GFP binding; active compounds read low. Desmoglein-3 (Homo sapiens), P32926. binding (percent of control), % at 10 µM. 0.48% of 310,000 active;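 active = binding more than 3 SD below its plate's average and above zero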;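 also: hits lower antibody fragment binding to DSG3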
# Mcl1 Noxa PPI – Mcl-1/Noxa binding inhibitors, primary screen, biochemical, TR-FRET, 1536-well; 1.5% of 220,000 active; inhibition, % at 21.7 µM; TR-FRET Mcl-1/Noxa peptide binding, 2 h; AID 1022, 2008;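 active = compounds that cut the protein-peptide binding signal by more than 50% relative to plate controls in a single-dose test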;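 also: His-tagged Mcl-1 with rhodamine Noxa BH3 peptide and terbium anti-His antibody; 0% = Mcl-1 plus Noxa peptide wells and 100% = peptide-only wells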
# Numbers without * were called inactive; i = inactive; . = not tested or not shown. A selection: hits, their analogues and other compounds. The true share with any hit is near 2.3%.
SMILES,T cell modulator,MCL1 BIM primary,Mcl1-Bid inh,Bim-Mcl-1,DSG3 Ab inh,Mcl1 Noxa PPI
Cn1c(=O)c2[nH]c(-c3ccccc3O)nc2n(C)c1=O,388,18,-21,3,.,59*
O=C(O)c1ccc(-c2ccc(/C=C3\NC(=O)N(Cc4ccc(Cl)cc4)C3=O)o2)cc1Cl,.,.,6,2,80*,56*
CCOc1ccc(N(CC(=O)Nc2ccccc2C(=O)N2CCCC2)S(C)(=O)=O)cc1,173,-1,.,.,89,.
CCN1/C(=C/C=C/c2oc3ccc4ccccc4c3[n+]2CC)Oc2ccc3ccccc3c21,i,135*,89*,24,.,21
Oc1c(/C=N/c2ccccn2)sc2ccccc12,162,-42,49,.,90,76*
COC(=O)[C@@]1(Cc2ccccc2)[C@H]2c3cc(C(=O)N4CCCC4)n(CCSCCO)c3C[C@H]2CN1C(=O)c1ccccc1,254,1,-13,-2,.,101*
COc1ccccc1NCCC(=O)O,539,1,-141,.,98,0
C1=C\CCC2(OCCO2)C2(CC/1)OCCO2,.,.,.,.,97,.
CCCCCCN=C1CC(C)(C)CC(=O)/C1=C(/O)CCC,i,5,-29,.,115,0
CCOC(=O)N1CCN(C(=O)c2cccc(N3C(=O)NC4CC3(C)Oc3ccc(Cl)cc34)c2)CC1 (centres undefined),291,-2,.,.,100,.
CC(C)(C)c1cc(-c2csc(Nc3ccccc3)[n+]2Cc2ccc(C(=O)O)cc2)cc(C(C)(C)C)c1O,243,-2,88*,.,102,92*
CCOC(=O)c1ccc(-c2nnc(-c3ccc(Cl)cc3Cl)o2)cc1,382,2,3,2,93*,3
COc1ccc(-c2cn3ccc4ccccc4c3n2)cc1,371,0,-10,2,86*,12
CSC1=NSC2=NC(=O)/C(=C\c3cccs3)C(=N)N12,106,0,7,-5,98,26
Cc1cc(C(=O)CSc2nnc(-c3cccs3)n2Cc2ccccc2)c(C)n1C,111,-5,-54,-1,102,-3
CC1(C)Cc2cccc(OCC(=O)OCC(=O)NCc3ccccc3)c2O1,944,-9,.,.,109,.
COCCn1c(=O)[nH]c(=O)c2c1nc(-c1ccc(-c3ccc(Cl)cc3[N+](=O)[O-])o1)n2Cc1ccccc1,277,28,-27,-1,96,47
COc1ccccc1NS(=O)(=O)c1cccc(NC(=O)c2cc3ccccc3oc2=O)c1,325,7,-14,0,78*,7
CS(=O)(=O)c1nsc2nc(=O)c(/C=C3\C=Nc4ccccc43)c(N)n12,338,-8,10,0,104,38
O=C(O)c1cccc(N2C(=O)/C(=C/c3ccc([N+](=O)[O-])cc3)C=C2c2ccccc2)c1,385,-22,-3,-5,108,53*
CC(=O)C1=C(S(=O)(=O)c2ccc(C)cc2)CS(=O)(=O)C1,.,.,-31,0,107,78*
COc1cc(NS(=O)(=O)c2ccc(NC(=S)NC(=O)c3sc4cc(F)ccc4c3Cl)cc2)nc(OC)n1,139,8,33,-16,140,88*
CCCC(=O)Nc1ccc(C(=O)COC(=O)c2cc(C)oc2C)cc1,403,-7,.,.,.,.
N#Cc1ccc2sn(-c3ccccc3)c(=O)c2c1,.,.,.,.,41*,.
O=[N+]([O-])c1cccc(-c2cn3nc(-c4ccccc4)c(-c4ccccc4)nc3n2)c1,116,-3,-8,.,105,-7
O=C(O)Cn1c2c(c3ccccc31)CCCC2,382,48*,-22,1,119,7
CC1(c2ccc(Cl)cc2)NC(=O)N(CC(=O)N2CCN(S(=O)(=O)c3ccccc3)CC2)C1=O (centres undefined),171,-9,.,.,102,.
